Active and inactive are the calls of the source. No cut-off for these calls is given here.
What was measured:
[1] = Iron chelating activity in ammonium acetate buffer assessed as inhibition of [Fe(ferrozine)3]2+ formation at 100 uM at pH 6.7 measured after 10 mins by spectrophotometric analysis
In short: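 Ferrozine assay in ammonium acetate buffer pH 6.7. Compound (100 μM) plus ammonium iron(II) sulfate (20 μM) for 10 min, read at 562 nm. Ferrozine was added, incubated 10 min at 37 °C, and re-read at 562 nm. The first reading was subtracted, with a DMSO blank and EDTA = 100%. Three experiments.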

[2] = Induction of mPTP in energized rat liver mitochondria at 2.5 to 10 uM after 5 mins in presence of succinate by spectrophotometric analysis
[3] = organism: Rattus norvegicus; assay: Inhibition of mPTP in energized rat liver mitochondria at 10 uM after 5 mins in presence of succinate by spectrophotometric analysis
In short: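 Ca2+ (15–50 μM, titrated daily) added to trigger mPTP, with cyclosporin A as control. Swelling followed as light scattering at 540 nm with stirring at 37 °C. Reported as Δabsorbance; mean ± SEM, n=3.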

[4] = system: HepG2; assay: Cytotoxicity against human HepG2 cells assessed as chromatin condensation at 2.5 uM after 48 hrs Hoechst 33342-staining based epifluorescence microscopic analysis; assay type: cell-based; details: hepg2, 48 h
In short: (§1)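 HepG2 cells on coverslips (8 × 10^4 cells/2 mL) were treated 48 h. In the last 30 min, cells were stained with TMRM (100 nM) and Hoechst 33342 (1 μg/mL) in HBSS pH 7.4 at 37 °C in the dark. Live cells were imaged by fluorescence microscopy, four random fields per well, three experiments.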

[5] = system: HepG2; assay: Cytotoxicity against human HepG2 cells assessed as depletion of intracellular GSH content at 2.5 uM after 48 hrs by HPLC analysis; assay type: cell-based; details: hepg2, 48 h
In short: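 HepG2 cells (4 × 10^5 per 100 mm dish) were incubated 48 h, collected and stored at −80 °C in PBS. Reduced GSH was measured by reverse-phase HPLC with detection at 515 nm and expressed as nmol GSH/μg protein. Four experiments.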

[6] = system: Liver; assay: Increase in oligomycin-inhibited respiration in rat liver mitochondria after 5 mins in presence of succinate; assay type: functional
In short: (§2)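 Glutamate/malate (10/5 mM) or succinate (5 mM) was the substrate, with compound 2.5–10 μM for 5 min (state 2). ADP was added (125 nmol glutamate/malate; 75 nmol succinate), then oligomycin 2 μg/mL, then FCCP 1 μM. RCR and ADP/O were calculated. Seven experiments.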

[7] = Antioxidant activity assessed as ABTS radical scavenging activity measured each minute for 15 mins by spectrophotometric analysis; assay type: functional
In short: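 ABTS•+ generated from 7 mM ABTS plus potassium persulfate, held 16 h dark at room temperature, then diluted in ethanol to absorbance 0.72 ± 0.02. Ethanolic test solutions (10–500 μM) were added to radical solution in triplicate. Inhibition was taken against an ethanol blank (100% radical), and IC50 was read from dose–response curves.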

[8] = Antioxidant activity assessed as GO radical scavenging activity measured for 30 mins in absence of light; assay type: functional
In short: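 Ethanolic GO• (5 mM stock) diluted to absorbance 1.00 ± 0.02 at 428 nm. Test solutions (5–75 μM in ethanol) were added in triplicate and read at 428 nm at room temperature. Inhibition was taken against an ethanol blank (100% radical).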

[9] = system: Liver; assay: Induction of basal oxygen consumption under nonphosphorylative conditions in rat liver mitochondria after 5 mins in presence of glutamate/malate; assay type: functional; in short: as §2
[10] = system: Liver; assay: Antioxidant activity in rat liver mitochondria assessed as inhibition of ADP/FeSO4-induced lipid peroxidation at 5 uM preincubated for 5 mins followed by ADP/FeSO4 addition; assay type: functional
In short: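 Rat liver mitochondria (2 mg) in 100 mM KCl, 10 mM Tris-HCl pH 7.6, with glutamate/malate (5/2.5 mM) at 37 °C. After 5 min with compound (5 μM), peroxidation was started with ADP/0.1 mM FeSO4. The lag phase of O2 consumption was measured by Clark electrode and expressed as % of control. Six experiments.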

[11] = system: Liver; assay: Decrease in oxidative phosphorylation efficiency in rat liver mitochondria assessed as reduction in respiratory control ratio after 5 mins in presence of glutamate/malate; assay type: functional; in short: as §2
[12] = Antioxidant activity assessed as DPPH radical scavenging activity measured every minute for 45 mins; assay type: functional
In short: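 DPPH• ethanolic solution diluted to absorbance 0.72 ± 0.02 at 515 nm. Ethanolic test solutions (50–500 μM) were added in triplicate and read at 515 nm. Inhibition was taken against an ethanol blank (100% radical), and IC50 was read from dose–response curves.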

[13] = system: Liver; assay: Ratio of drug level in rat liver intra-mitochondria to extra-mitochondria at 1 uM in presence of succinate/valinomycin by TPP+-based electrode assay; assay type: ADME, tissue-based
In short: (§3)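 TPP+-selective electrode with rat liver mitochondria (0.5 mg/mL) in 120 mM KCl, 10 mM HEPES pH 7.2, 1 mM EGTA at 37 °C with rotenone 1.5 μM. Five 1 μM additions calibrated the electrode, then succinate 10 mM was added, then valinomycin 0.2 μg/mL. The accumulation ratio assumed a matrix volume of ~0.5 μL/mg with a binding correction.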

[14] = system: Liver; assay: Induction of basal oxygen consumption under nonphosphorylative conditions in rat liver mitochondria after 5 mins in presence of succinate; assay type: functional; in short: as §2
[15] = system: Liver; assay: Drug uptake in rat liver extra-mitochondria at 1 uM in presence of succinate/valinomycin by TPP+-based electrode assay; assay type: ADME, tissue-based; in short: as §3
[16] = Redox potential of compound in Ag/AgCl-NaCl containing phosphate buffer at 0.1 mM at pH 7.4 by cyclic voltammetric analysis
In short: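 Voltammetry used a glassy carbon working electrode, Pt counter and Ag/AgCl reference. Compound was at 0.1 mM final (10 mM ethanolic stock) in pH 7.4 potassium phosphate electrolyte.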

[17] = system: Liver; assay: Induction of basal respiration in rat liver mitochondria measured 5 mins after ADP phosphorylation in presence of glutamate/malate; assay type: functional; in short: as §2
[18] = organism: Rattus norvegicus; assay: Inhibition of mPTP in energized rat liver mitochondria at 2.5 to 10 uM after 5 mins in presence of succinate by spectrophotometric analysis
[19] = system: Liver; assay: Drug uptake in rat liver intra-mitochondria at 1 uM in presence of succinate/valinomycin by TPP+-based electrode assay; assay type: ADME, tissue-based; in short: as §3
[20] = system: HepG2; assay: Antioxidant activity in human HepG2 cells assessed as intracellular GSH content per ug of protein at 2.5 uM after 48 hrs by HPLC analysis (reference value: 17.81 nmol); assay type: functional
[21] = system: HepG2; assay: Cytotoxicity against human HepG2 cells assessed as mitochondrial depolarization at 2.5 uM after 48 hrs TMRM-staining based epifluorescence microscopic analysis; assay type: cell-based; details: hepg2, 48 h; in short: as §1
[22] = system: Liver; assay: Increase in oligomycin-inhibited respiration in rat liver mitochondria after 5 mins in presence of glutamate/malate; assay type: functional; in short: as §2
[23] = system: Liver; assay: Induction of ADP-stimulated respiration in rat liver mitochondria after 5 mins in presence of succinate; assay type: functional; in short: as §2
[24] = system: Liver; assay: Inhibition of ADP-induced membrane depolarization in succinate energized rat liver mitochondria at 5 uM preincubated for 5 mins followed by ADP addition measured by safranine-based spectrofluorometric analysis; assay type: functional, tissue-based
In short: (§4)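 Safranine (5 μM) fluorescence (ex 495/em 586 nm) at 25 °C. Rat liver mitochondria (0.5 mg/2 mL) were in 200 mM sucrose, 1 mM KH2PO4, 10 mM Tris pH 7.4, 10 μM EGTA with glutamate/malate or succinate, after 5 min with 2.5–10 μM. ADP 25 nmol depolarised, then FCCP 1 μM was added. A valinomycin calibration in K+-free medium was used, five experiments.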

[25] = system: Liver; assay: Induction of membrane hyperpolarization in rat liver mitochondria assessed as change in repolarization potential at 2.5 uM; assay type: functional; in short: as §4
[26] = system: HepG2; assay: Antioxidant activity in human HepG2 cells assessed as reduction in H2O2-induced cell toxicity at 2.5 uM preincubated for 1 hr followed by H2O2 addition for 48 hrs by SRB assay; assay type: functional, cell-based
In short: (§5)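 HepG2 cells, grown in high-glucose DMEM with 10% FBS at 37 °C and 5% CO2, seeded at 2 × 10^4 cells/500 μL. Cells were preincubated with compound, then given 250 μM FeSO4 or 250 μM H2O2. Cell mass was read by SRB (fixed, stained, OD 540 nm) as % of untreated control. Four independent experiments.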

[27] = Lipophilicity of compound in Ag/AgCl-NaCl containing PET membrane assessed as tranfer potential at pH 7; assay type: physicochemical
In short: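 Transfer across a liquid–liquid interface on a microporous PET membrane, with 1,6-dichlorohexane organic phase containing BTPPATPBCl. A gelled 2 mM BTPPACl + 2 mM NaCl reference was used, with 10 mM Tris-HCl pH 7.0 aqueous electrolyte.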

[28] = system: HepG2; assay: Cytotoxicity against human HepG2 cells assessed as reduction in cell density at >2.5 uM after 48 hrs by SRB assay; assay type: cell-based; details: hepg2, 48 h
[29] = system: Liver; assay: Induction of ADP-stimulated respiration in rat liver mitochondria after 5 mins in presence of glutamate/malate; assay type: functional; in short: as §2
[30] = system: HepG2; assay: Antioxidant activity in human HepG2 cells assessed as reduction in FeSO4-induced cell toxicity at 2.5 uM preincubated for 1 hr followed by FeSO4 addition for 48 hrs by SRB assay; assay type: functional, cell-based; in short: as §5
[31] = system: Liver; assay: Decrease in oxidative phosphorylation efficiency in rat liver mitochondria assessed as reduction in coupling between ATP systhesis and oxygen consumption after 5 mins in presence of succinate; assay type: functional; in short: as §2
[32] = system: Liver; assay: Induction of basal respiration in rat liver mitochondria measured 5 mins after ADP phosphorylation in presence of succinate; assay type: functional; in short: as §2
[33] = system: Liver; assay: Decrease in oxidative phosphorylation efficiency in rat liver mitochondria assessed as reduction in coupling between ATP systhesis and oxygen consumption after 5 mins in presence of glutamate/malate; assay type: functional; in short: as §2
[34] = system: Liver; assay: Antioxidant activity in rat liver mitochondria assessed as inhibition of FeSO4/H2O2-induced lipid peroxidation at 5 uM preincubated for 5 mins followed by FeSO4/H2O2 addition for 15 mins by TBARS-based fluorescence assay; assay type: functional
In short: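 Rat liver mitochondria (2 mg protein/mL) in 100 mM KCl, 10 mM Tris-HCl pH 7.6 with glutamate/malate at 37 °C. After 5 min with compound (5 μM), 100 μM FeSO4/500 μM H2O2/5 mM ascorbate was added for 15 min. Butylated hydroxytoluene, perchloric acid and thiobarbituric acid were added, then heated 15 min at 100 °C. Read-out as % of control, three experiments.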

[35] = system: Liver; assay: Inhibition of ADP-induced membrane depolarization in succinate energized rat liver mitochondria at 10 uM preincubated for 5 mins followed by ADP addition measured by safranine-based spectrofluorometric analysis; assay type: functional, tissue-based; in short: as §4

SMILES | Activity [2] | Activity [6] | IC50 [7] | IC50 [8] | Activity [9] | inhibition [10] | Activity [11] | IC50 [12] | Ratio [13] | Activity [14] | Drug uptake [15] | Activity [16] | Activity [17] | inhibition [18] | Drug uptake [19] | Activity [22] | Activity [23] | Activity [25] | Activity [27] | Activity [29] | other results
COC1=C(OC)C(=O)C(CCCCCCCCCC[P+](c2ccccc2)(c2ccccc2)c2ccccc2)=C(C)C1=O.CS(=O)(=O)[O-] [MITOQUINONE MESYLATE] | Non-Toxic | – | – | – | – | – | – | – | – | – | – | – | – | – | – | – | – | – | – | – | inhibition [1]: inactive; inhibition [3]: inactive
CS(=O)(=O)[O-].O=C(/C=C/c1ccc(O)c(O)c1)NCCCCCCCCCC[P+](c1ccccc1)(c1ccccc1)c1ccccc1 | Non-Toxic | Dose-dependent effect | 23.5 µM | 2.7 µM | Dose-dependent effect | Active | Dose-dependent effect | 25.9 µM | 2700 | Dose-dependent effect | 1.9 µM | 0.174 V | Dose-dependent effect | Active | 4.7 mM | Dose-dependent effect | Dose-dependent effect | 10 mV | 0.291 V | Dose-dependent effect | Activity [4]: Non-Toxic; Activity [5]: Non-Toxic; Activity [20]: 20.85 nmol; Activity [21]: Non-Toxic; inhibition [24]: Active; inhibition [26]: Active; Activity [28]: Toxic; inhibition [30]: Active; Activity [31]: Dose-dependent effect; Activity [32]: Dose-dependent effect; Activity [33]: Dose-dependent effect
CS(=O)(=O)[O-].O=C(/C=C/c1cc(O)c(O)c(O)c1)NCCCCCCCCCC[P+](c1ccccc1)(c1ccccc1)c1ccccc1 | Non-Toxic | Dose-dependent effect | 7.5 µM | 2.5 µM | Dose-dependent effect | Active | Dose-dependent effect | 13.7 µM | 3500 | Dose-dependent effect | 1.4 µM | 0.057 V | Dose-dependent effect | Active | 5 mM | Dose-dependent effect | Dose-dependent effect | 25 mV | 0.377 V | Dose-dependent effect | inhibition [34]: Active; inhibition [35]: Active; Activity [31]: Dose-dependent effect; Activity [32]: Dose-dependent effect; Activity [33]: Dose-dependent effect

— ChEMBL document CHEMBL4038331 (J Med Chem, 2017)
